An excerpt weighted towards active compounds, which were near 3% of everything screened.
Rad51 HR inh: human RAD51 strand exchange inhibitors, primary screen, biochemical, fluorescence. hRad51 DNA strand exchange, fluorescence dequenching. inhibition, % at 10 µM. 200,000 tested, 0.085% active. AID 1385, 2008;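 active means inhibition above 40% at the single screening dose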;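 further: 0% = DMSO control wells and 100% = blanks with heterologous ssDNA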
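material = hRad51 filaments on single-stranded DNA | reagent = Donor/quencher-labelled 47-bp dsDNA substrate | compound = 10 µM final, single point | schedule = strand-exchange reaction 15 min at room temperature | measured by = fluorescein emission 520 nm, excitation 485 nm | read-out basis = % inhibition versus plate control and blank means | benchmarks = plate controls and plate blanks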
KCC2 mod: KCC2 cotransporter modulators, thallium flux, primary screen, cell-based, HEK293 KCC2, FluoZin-2 fluorescence, MLSMR; Solute carrier family 12 member 5 (Homo sapiens), Q9H2X9; KCC2 cells, thallium flux FluoZin-2 fluorescence; B-score of Tl+ flux slope (higher = more flux/activation; lower = inhibition) at 10 µM; 190,000 tested, 2.2% active;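 active means thallium flux slope and its plate-corrected score both differing from the plate sample mean at a set confidence after two filtering rounds, in either direction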;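 further: slope of fluorescence scaled to starting intensity during 10 to 20 s after thallium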
PKD1 inh: inhibitors of human PKD1 kinase, biochemical, fluorescence polarization | PKD1 kinase fluorescence polarization assay | AID 797, 2007 | 200,000 tested, 0.056% active | Serine/threonine-protein kinase D1 (Homo sapiens), Q15139 | inhibition, % (no concentration beside the values); in the data active means inhibition above about 50%
Target sequence (Q15139 whole entry, looked up): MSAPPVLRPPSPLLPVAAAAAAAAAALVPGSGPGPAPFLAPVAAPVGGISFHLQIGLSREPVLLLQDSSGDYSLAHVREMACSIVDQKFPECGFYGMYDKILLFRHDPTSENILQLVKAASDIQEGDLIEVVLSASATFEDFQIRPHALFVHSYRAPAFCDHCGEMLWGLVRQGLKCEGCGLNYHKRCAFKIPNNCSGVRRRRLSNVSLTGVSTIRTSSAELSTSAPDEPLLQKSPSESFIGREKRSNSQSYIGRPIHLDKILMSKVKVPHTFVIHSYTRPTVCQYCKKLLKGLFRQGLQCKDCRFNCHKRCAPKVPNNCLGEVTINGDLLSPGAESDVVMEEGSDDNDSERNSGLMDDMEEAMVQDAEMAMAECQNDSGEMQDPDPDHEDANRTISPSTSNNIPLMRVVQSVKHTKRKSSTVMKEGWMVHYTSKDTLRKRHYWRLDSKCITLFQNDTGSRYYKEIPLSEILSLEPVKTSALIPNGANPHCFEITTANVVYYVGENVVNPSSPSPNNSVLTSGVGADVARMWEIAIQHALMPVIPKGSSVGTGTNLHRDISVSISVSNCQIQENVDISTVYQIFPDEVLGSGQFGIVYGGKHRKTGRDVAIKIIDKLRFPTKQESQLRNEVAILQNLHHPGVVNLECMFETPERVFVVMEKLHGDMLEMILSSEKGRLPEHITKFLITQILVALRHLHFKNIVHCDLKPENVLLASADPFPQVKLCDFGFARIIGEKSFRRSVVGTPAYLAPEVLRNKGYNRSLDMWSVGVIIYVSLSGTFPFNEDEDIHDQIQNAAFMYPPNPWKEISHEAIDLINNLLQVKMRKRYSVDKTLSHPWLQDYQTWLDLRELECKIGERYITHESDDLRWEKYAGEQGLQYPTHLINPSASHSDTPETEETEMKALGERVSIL
ROMK mod: ROMK potassium channel modulators, primary screen, cell-based, thallium flux, MLSMR library. ATP-sensitive inward rectifier potassium channel 1 (Homo sapiens), P48048. Tet-inducible ROMK, thallium flux fluorescence; actives lie on both sides. B-score at 10 µM. 130,000 tested, 2% active;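 active means signal ratio slope over the read window, or its plate-corrected B-score, at least 3 SD from the plate mean, either direction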;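 further: B-score of the F/F0 ratio slope over 7 to 12 s after thallium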
KCC2 secondary: KCC2 modulators in sodium-free buffer, confirmation, cell-based, HEK293 KCC2, thallium flux, secondary assay; shares compounds with KCC2 mod; FluoZin2 fluorescence; stronger effect = higher value; normalised thallium flux (F/F0 slope) at 10 µM; 3,700 tested, 15% active; AID 1713, 2009;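 active means thallium flux slope above the same plate's solvent-only control mean plus 3 SD; inconclusive means the two replicate wells disagree; inactive means no significant difference from solvent-only control wells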
KCC2 bumet counter: thallium flux persisting under bumetanide in KCC2 cells, confirmation, counter-screen for KCC2 modulator project, cell-based, HEK293 KCC2, FluoZin2, secondary assay 3; shares compounds with KCC2 mod; HEK293-KCC2 + bumetanide/ouabain; stronger effect = higher value; normalized thallium flux at 10 µM; 3,700 tested, 49% active; AID 1714, 2009;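 active means thallium entry rate above the same plate's blocked-transporter control wells by more than 3 SD; inconclusive means the two repeat wells disagree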;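 further: raw slope of fluorescence over initial fluorescence between 10 and 20 s after thallium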
KCC2 secondary2: KCC2 modulators without ouabain present, confirmation, cell-based, HEK293 KCC2, thallium flux, FluoZin2, secondary assay 2; shares compounds with KCC2 mod; thallium flux FluoZin2 fluorescence; actives lie on both sides; F/F0 rise rate, 10–20 s post-thallium; normalized thallium flux at 10 µM; 3,700 tested, 23% active; AID 1715, 2009;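 active means thallium flux slope more than 3 SD above or below the plate's solvent-only control mean, mostly below; inconclusive means the two repeat wells disagreed; inactive means no significant shift from solvent-only controls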;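 further: raw slope with 0.1% DMSO as baseline and bumetanide as block control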
HEK counter1: thallium flux modulation in parental HEK cells, confirmation, counter-screen for KCC2 modulator project, cell-based, counterscreen 1 | shares compounds with KCC2 mod | HEK293 parental cells, thallium flux FluoZin2, ouabain; baseline-ratio fluorescence slope, 10–20 s after thallium | thallium flux rate (normalised fluorescence) at 10 µM | 3,700 tested, 46% active;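 active means thallium flux rate significantly above the same plate's solvent-only control wells, beyond their mean plus 3 SD; inconclusive means the two replicate wells gave conflicting results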
KCC2 ouabain: KCC2 inhibitors and activators, ouabain retest, confirmation, HEK-KCC2 cells. shares compounds with KCC2 mod. HEK293-KCC2, thallium flux FluoZin2 fluorescence; bidirectional: low = inhibitor, high = activator. raw Tl+ flux slope (below DMSO = inhibition, above = activation) at 10 µM. 3,700 tested, 48% active. AID 1717, 2009;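 active means thallium flux slope beyond 3 SD from same-plate DMSO control mean in most replicates, usually higher, sometimes lower; inconclusive means repeat tests gave conflicting results; inactive means no significant difference from controls in most replicates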;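 further: slope of initial-normalized fluorescence between seconds 10 and 20 after thallium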
HEK counter2: native HEK Tl+ uptake effects, second counter-screen – HEK cells, counterscreen 2, counter-screen for KCC2 modulator project, confirmation; shares compounds with KCC2 mod; thallium flux slope at 10 µM; HEK293 parental, thallium flux FluoZin-2 fluorescence slope; 3,700 tested, 33% active;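 active means thallium flux slope above the same plate's solvent-control mean plus 3 SD in both duplicate wells; inconclusive means duplicate wells that disagreed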;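 further: run without ouabain in cells lacking the KCC2 cotransporter; slope of fluorescence scaled to its starting value between 10 and 20 s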
* = called active by the depositor; ? = inconclusive; . = no result shown.

SMILES	Rad51 HR inh	KCC2 mod	PKD1 inh	ROMK mod	KCC2 secondary	KCC2 bumet counter	KCC2 secondary2	HEK counter1	KCC2 ouabain	HEK counter2
CCn1c(=O)c2c(n3c(=S)[nH]nc13)-c1ccccc1CC21CCCCC1	5.2	65.1*	4.4	0.308	0.00721	0.0698*	?	0.0597*	0.0593*	0.0345*
CC(C)Cn1c(=S)[nH]c2cc(Cl)ccc21	2.4	92.2*	-2.4	.	?	0.0972*	?	0.0834*	0.078*	0.0633*
O=C(NC(=S)Nc1ccccc1N1CCCC1)c1ccc(F)cc1	5.9	16*	6.3	-0.41	0.0178*	0.0502*	0.0352	0.0484*	0.0393*	0.0154*
S=c1[nH]nc(-c2ccco2)n1/N=C/C(Cl)=C/c1ccccc1	5.3	33.9*	.	.	0.0163*	0.139*	0.0377	0.0289*	0.0671*	0.0149*
CCOc1ccccc1NC(=O)CSc1nccn1-c1ccccc1	.	-4.78*	-2.6	.	0.0166	?	0.0246*	0.0046*	0.0127*	0.00711*
CS(=O)(=O)N1N=C(c2cccs2)CC1c1ccccc1 (stereo not given)	.	-0.0667	.	.	.	.	.	.	.	.
O=C(Nc1ccccc1)c1ccccc1O	3.5	0.0654	8.6	.	.	.	.	.	.	.
CCc1ccc(N2CCN(C(=O)N3CCOCC3)CC2)cc1	0.8	0.177	-2.1	0.224	.	.	.	.	.	.
CC(C)n1c2ccccc2c2nnc(SCC(=O)Nc3ccccc3C(=O)O)nc21	13.5	-0.458	-8.4	-0.0581	.	.	.	.	.	.
CC1(c2cccs2)CC(c2cccs2)=C(C#N)C(=O)N1 (stereo not given)	.	5.19*	-12.5	-1.39	0.00649	0.00452	0.0276	0.00595*	0.0181	0.00928
N#CCC(=O)N/N=C/c1cc(-c2ccccc2)n(-c2ccc(Cl)cc2)c1-c1ccccc1	11.6	.	0.2	1.34	.	.	.	.	.	.
Cc1cc(-c2nc3cccnc3s2)ccc1NS(=O)(=O)c1ccc2c(c1)OCCO2	0.6	-3.86*	-11.7	.	0.00903	0.00562	0.0343	0.00775	0.0202	0.0113
Nc1c(C(=O)O)sc2nc(-c3ccccc3)cc(-c3ccc(F)cc3)c12	-61.7	-5.37*	.	-0.339	0.0089	0.0122*	0.0284	0.00686	0.0121*	0.01
CCOc1ccc(OCC)c(NS(=O)(=O)c2cccc3nsnc23)c1	2.3	18.4*	-4.7	.	0.0133*	0.0726*	0.0349	0.0274*	0.0353*	0.0134*
O=c1cc(-c2ccccc2)nc(SCc2ccc(F)cc2)[nH]1	.	3.92*	-4.6	0.379	0.00651	0.00484	0.0272	0.00749	0.018	0.00988
O=C(NNS(=O)(=O)c1ccc2ccccc2c1)C1CCN(Cc2ccccc2)CC1	.	.	-3.4	.	0.00649	0.00459	0.0264	0.00703	?	0.0106
O=C(N/N=C/c1ccc(-c2cccc([N+](=O)[O-])c2)o1)c1ccccc1O	-6.1	3.35*	-3.1	0.264	0.0106	0.0235*	0.0377	0.0123*	0.0317*	?
O=C(CSc1nnnn1-c1ccc(Cl)cc1)N1CCc2ccccc2C1	-2.6	.	3.8	-0.383	0.00559	?	0.0248*	0.00715	?	0.00994
COC(=O)NCC12CC3CC(C1)CC(CNC(=O)OC)(C3)C2	11.1	0.121	-4.3	-0.0384	0.00749	0.00441	0.0284	0.0071	0.0191	0.00963
COc1cc(C(=O)NC(=S)Nc2ccc(N3CCCC3)cc2)cc(OC)c1OC	-4.5	-0.155	-6.1	.	.	.	.	.	.	.
Clc1c(-c2nnc3n2CCC3)sc2ccccc12	1.4	-1.56	1.0	-0.364	.	.	.	.	.	.
O=S(=O)(NCc1csc(-c2cccs2)n1)c1ccc(Cl)cc1	.	-5.12*	.	.	?	?	0.019*	0.00502*	0.0102*	?
COCCCn1c(SCC(=O)Nc2nnc(C)s2)nnc1-c1ccoc1C	1.0	.	-2.3	.	0.0073	0.00504	0.0345	0.00811	0.0191	0.0115
Cc1cccc(C)c1NC(=S)N1CCCN(Cc2ccc(F)cc2)C1	4.3	-0.339	-8.1	.	.	.	.	.	.	.
O=C(Nc1nc2c(F)cc(F)cc2s1)c1ccccn1	-7.5	23.2*	0.7	0.794	0.0201*	0.105*	0.0306	0.0391*	0.076*	0.015*
SMILES	Rad51 HR inh	KCC2 mod	PKD1 inh	ROMK mod	KCC2 secondary	KCC2 bumet counter	KCC2 secondary2	HEK counter1	KCC2 ouabain	HEK counter2
COc1ccc2c(c1)CCc1c(C(=O)N(C)c3ccccc3)noc1-2	5.5	-2.41	-8.3	-0.655	.	.	.	.	.	.
COC(=O)c1ccc(NC(=O)CSC2=NC(=O)C(c3ccccc3)C(=O)N2)cc1 (stereo not given)	-0.8	9.24*	-9.6	-0.0469	0.00951	?	0.0314	0.00737	0.0186	?
CC(=O)Nc1ccc(Nc2nc(C)c([N+](=O)[O-])c(Nc3ccc(NC(C)=O)cc3)n2)cc1	-9.1	-0.0728	-1.8	.	.	.	.	.	.	.
CCOc1ncccc1C(=O)OCC(=O)c1cccc(Br)c1	13.1	-0.18	-7.6	0.0738	.	.	.	.	.	.
COc1ccc(-c2csc3ncnc(Cl)c23)cc1	-0.6	-0.249	1.9	-1.24	.	.	.	.	.	.
COc1ccccc1/C=C/C=N/n1c(-c2ccc(F)cc2)n[nH]c1=S	-3.6	5.32*	.	-0.132	0.0105	0.0149*	0.0342	0.0111*	0.0226	0.0107
c1ccc(COC(CN2CCCCCC2)CN2CCCCCC2)cc1	.	0.665	.	-2.41	.	.	.	.	.	.
Cc1ccsc1/C=N/n1c(-c2ccccn2)n[nH]c1=S	-5.3	0.727	0.0	-0.0044	.	.	.	.	.	.
CC1(C)CC(=O)C2=C(C1)OC(N)=C(C#N)C2C#Cc1ccccc1 (stereo not given)	-21.3	.	-2.7	-0.309	.	.	.	.	.	.
CCC(CC)C(=O)N1c2ccc(F)cc2CCC1C (stereo not given)	3.1	-0.235	-4.3	0.428	.	.	.	.	.	.

Screens: PubChem BioAssay, several laboratories
